Columns and labels:
[1] = Mean residence time in rat at 1 mg/kg, iv; assay type: ADME, organism-based; conditions: in vivo
Outline: (§1)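 Rat IV dosing at 1 mg/kg; plasma PK parameters (clearance, half-life, MRT, Vss, AUC) derived from plasma concentration-time profile.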

[2] = target: T1, Metabotropic glutamate receptor 4 (Homo sapiens, UniProt Q14833); assay: Positive allosteric modulation of human mGlu4 receptor assessed as increase in glutamate-induced calcium mobilization at 30 uM relative to PHCCC; assay type: functional
T1 sequence (Q14833 whole entry): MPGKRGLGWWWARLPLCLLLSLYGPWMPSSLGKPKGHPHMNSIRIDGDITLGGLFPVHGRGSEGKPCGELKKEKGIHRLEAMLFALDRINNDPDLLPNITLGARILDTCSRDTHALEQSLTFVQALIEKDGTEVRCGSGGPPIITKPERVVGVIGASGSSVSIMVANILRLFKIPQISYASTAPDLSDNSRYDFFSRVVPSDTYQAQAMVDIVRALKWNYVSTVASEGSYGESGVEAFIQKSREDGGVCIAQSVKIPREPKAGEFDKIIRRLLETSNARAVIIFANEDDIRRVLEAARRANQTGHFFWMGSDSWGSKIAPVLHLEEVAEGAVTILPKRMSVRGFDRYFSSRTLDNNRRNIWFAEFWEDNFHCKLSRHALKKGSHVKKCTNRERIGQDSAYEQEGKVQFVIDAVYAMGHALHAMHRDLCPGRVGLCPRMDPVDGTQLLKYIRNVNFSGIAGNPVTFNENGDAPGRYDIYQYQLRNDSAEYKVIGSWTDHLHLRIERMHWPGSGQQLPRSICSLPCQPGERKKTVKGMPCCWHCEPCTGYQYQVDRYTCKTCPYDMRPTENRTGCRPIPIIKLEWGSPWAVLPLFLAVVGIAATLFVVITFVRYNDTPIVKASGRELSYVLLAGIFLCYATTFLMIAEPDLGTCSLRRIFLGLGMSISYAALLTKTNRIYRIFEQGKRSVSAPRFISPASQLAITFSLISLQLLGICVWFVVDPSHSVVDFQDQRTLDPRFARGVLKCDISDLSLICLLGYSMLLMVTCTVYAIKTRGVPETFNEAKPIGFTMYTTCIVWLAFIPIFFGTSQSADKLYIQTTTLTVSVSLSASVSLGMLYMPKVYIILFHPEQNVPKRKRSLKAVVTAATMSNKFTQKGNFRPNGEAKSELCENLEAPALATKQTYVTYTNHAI
Outline: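 Calcium mobilization assay at human mGlu4; response amplitude with 30 µM test compound normalized to the standard PHCCC and expressed as %GluMax.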

[3] = tested on: Plasma; assay: Fraction unbound in rat plasma by equilibrium dialysis method; assay type: ADME, cell-free
Outline: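 Protein binding in rat plasma measured by equilibrium dialysis; fraction unbound (Fu) reported.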

[4] = AUC in rat at 1 mg/kg, iv; assay type: ADME, organism-based; conditions: in vivo; outline: as §1
[5] = Plasma clearance in rat at 1 mg/kg, iv; assay type: ADME, organism-based; outline: as §1
[6] = target: T1, Metabotropic glutamate receptor 4; assay: Positive allosteric modulation of human mGlu4 receptor assessed as increase in glutamate-induced calcium mobilization; assay type: functional
Outline: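 Calcium mobilization assay in cells expressing human mGlu4; potentiation of the glutamate response measured; EC50 values are the average of n = 3.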

[7] = Volume of distribution at steady state in rat at 1 mg/kg, iv; assay type: ADME, organism-based; conditions: in vivo, read-out: Vdss; outline: as §1
[8] = Half life in rat at 1 mg/kg, iv; assay type: ADME, organism-based; conditions: in vivo; outline: as §1
[9] = Ratio of systemic plasma concentration to hepatic portal vein plasma concentration in rat at 10 mg/kg, po coadministered with panirreversible P450 inhibitor ABT; assay type: ADME, organism-based; conditions: in vivo
Outline: (§2)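 Rats dosed orally at 10 mg/kg, with vehicle or co-dosed with the pan-irreversible P450 inhibitor 1-aminobenzotriazole (ABT); samples taken at 1 h from systemic plasma, hepatic portal vein plasma and brain. Brain:plasma and systemic:HPV ratios are calculated from these concentrations.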

[10] = Plasma concentration in rat hepatic portal vein at 10 mg/kg, po incubated for 1 hr; assay type: ADME, organism-based; outline: as §2
[11] = Ratio of drug level in rat brain to plasma at 10 mg/kg, po coadministered with panirreversible P450 inhibitor ABT incubated for 1 hr; assay type: ADME, organism-based; conditions: read-out: BPR
Outline: (§3)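 Rats dosed orally at 10 mg/kg, either with vehicle or co-dosed with 1-aminobenzotriazole (ABT), a pan-irreversible cytochrome P450 inhibitor. At 1 h post-dose, systemic plasma, hepatic portal vein plasma and brain were sampled. Drug concentrations were measured in each matrix, and brain:plasma ratios were derived from these levels.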

[12] = Systemic plasma concentration in rat at 10 mg/kg, po incubated for 1 hr; assay type: ADME, organism-based; outline: as §3
[13] = Drug level in rat brain at 10 mg/kg, po coadministered with panirreversible P450 inhibitor ABT incubated for 1 hr; assay type: ADME, organism-based; conditions: read-out: Drug uptake; outline: as §2
[14] = Systemic plasma concentration in rat at 10 mg/kg, po coadministered with panirreversible P450 inhibitor ABT incubated for 1 hr; assay type: ADME, organism-based; outline: as §3
[15] = Ratio of systemic plasma concentration to hepatic portal vein plasma concentration in rat at 10 mg/kg, po; assay type: ADME, organism-based; conditions: in vivo; outline: as §2
[16] = Plasma concentration in rat hepatic portal vein at 10 mg/kg, po coadministered with panirreversible P450 inhibitor ABT incubated for 1 hr; assay type: ADME, organism-based; outline: as §2
[17] = Ratio of drug level in rat brain to plasma at 10 mg/kg, po incubated for 1 hr; assay type: ADME, organism-based; conditions: read-out: BPR; outline: as §2
[18] = Drug level in rat brain at 10 mg/kg, po incubated for 1 hr; assay type: ADME, organism-based; conditions: read-out: Drug uptake; outline: as §2

Row | Structure (SMILES) | %max [2] [%] | EC50 [6] [nM] | other results
1 | Cc1ccc(S(=O)(=O)n2ccc(NC(=O)c3ccccn3)c2)cc1C | 80.3 | 62 | MRT [1]: 2.48 h; Fu [3]: 0.012; AUC [4]: 448 ng·h/mL; clearance [5]: 37.2 mL/min/kg; Vd [7]: 5.5 L/kg; half-life [8]: 4.2 h
2 | O=C(Nc1ccn(S(=O)(=O)Cc2ccccc2F)c1)c1ccccn1 | 117 | 251 | –
3 | O=C(Nc1ccn(S(=O)(=O)c2ccc(Cl)nc2)c1)c1ccccn1 | 72.9 | 440 | –
4 | CCc1nc(NC(=O)c2ccccn2)sc1S(=O)(=O)Cc1c(F)cccc1F | 109 | 150 | –
5 | O=C(Nc1ccn(S(=O)(=O)Cc2ccc(F)cc2Cl)c1)c1ccccn1 | 122 | 84 | –
6 | O=C(Nc1ccn(S(=O)(=O)c2ccc(C(F)(F)F)cc2)c1)c1ccccn1 | 35.6 | 739 | –
7 | O=C(Nc1ccn(S(=O)(=O)Cc2ccc(F)cc2F)c1)c1ccccn1 | 109 | 190 | –
8 | CC(c1ccccc1)S(=O)(=O)n1ccc(NC(=O)c2ccccn2)c1 (stereo not drawn) | 59.6 | 2970 | –
9 | O=C(Nc1ccn(S(=O)(=O)c2ccc(Cl)cc2)c1)c1ccccn1 | 103 | 1240 | Fu [3]: 0.004
10 | O=C(Nc1ccn(S(=O)(=O)Cc2ccc(Cl)cc2)c1)c1ccccn1 | 140 | 398 | –
11 | Cc1nc(NC(=O)c2ccccn2)sc1S(=O)(=O)Cc1ccc(F)cc1F | 93.5 | 547 | –
12 | O=C(Nc1ccn(S(=O)(=O)C(F)c2ccccc2F)c1)c1ccccn1 (stereo not drawn) | 71 | 1020 | –
13 | O=C(Nc1ccn(S(=O)(=O)C(F)(F)c2ccccc2F)c1)c1ccccn1 | 33.5 | > 30000 | –
14 | Cc1cccc(S(=O)(=O)n2ccc(NC(=O)c3ccccn3)c2)c1 | 84.8 | 104 | Fu [3]: 0.001
15 | Cc1ccc(S(=O)(=O)n2ccc(NC(=O)c3ccccn3)c2)cc1 | 88.8 | 122 | Fu [3]: 0.009
16 | Cc1nc(NC(=O)c2ccccn2)sc1S(=O)(=O)Cc1ccccc1Cl | 94.8 | 448 | –

Row | Structure (SMILES) | %max [2] [%] | EC50 [6] [nM] | other results
17 | O=C(Nc1ncc(S(=O)(=O)Cc2ccc(Cl)cc2F)s1)c1ccccn1 | 35.1 | 83 | –
18 | O=C(Nc1ccn(S(=O)(=O)Cc2ccccc2Cl)c1)c1ccccn1 | 119 | 174 | –
19 | CCc1nc(NC(=O)c2ccccn2)sc1S(=O)(=O)Cc1ccc(Cl)cc1F | 120 | 217 | –
20 | Cc1cc(S(=O)(=O)n2ccc(NC(=O)c3ccccn3)c2)ccc1F | 98.9 | 268 | –
21 | O=C(Nc1ccn(S(=O)(=O)Cc2cccc(F)c2)c1)c1ccccn1 | 98.6 | 572 | –
22 | Cc1ccc(S(=O)(=O)n2cc(NC(=O)c3ccccn3)cn2)cc1C | 92.9 | 148 | Fu [3]: 0.005
23 | Cc1nc(NC(=O)c2ccccn2)sc1S(=O)(=O)Cc1ccc(Cl)cc1F | 112 | 4140 | –
24 | Cc1cc(S(=O)(=O)n2ccc(NC(=O)c3ccccn3)c2)ccc1Cl | 72.2 | 163 | Ratio [9]: 0.26; MRT [1]: 1.41 h; concentration at 1 h [10]: 731 ng/mL; Kp at 1 h [11]: 1; concentration at 1 h [12]: 7.4 ng/mL; concentration at 1 h [13]: 176 ng/g; Fu [3]: 0.004; concentration at 1 h [14]: 198 ng/mL; Ratio [15]: < 0.01; concentration at 1 h [16]: 764 ng/mL; AUC [4]: 192 ng·h/mL; clearance [5]: 86.8 mL/min/kg; Kp at 1 h [17]: 1; Vd [7]: 7.4 L/kg; half-life [8]: 2.78 h; concentration at 1 h [18]: 8.1 ng/g
25 | O=C(Nc1ncc(S(=O)(=O)Cc2ccccc2Cl)s1)c1ccccn1 | 30.6 | 189 | –
26 | O=C(Nc1ccn(S(=O)(=O)Cc2ccc(C(F)(F)F)cc2)c1)c1ccccn1 | 88.7 | 188 | –
27 | Cc1cccc(CS(=O)(=O)n2ccc(NC(=O)c3ccccn3)c2)c1 | 112 | 4180 | –
28 | O=C(Nc1ccn(S(=O)(=O)c2ccc(Cl)cn2)c1)c1ccccn1 | 83 | 344 | –
29 | O=C(Nc1ccn(S(=O)(=O)c2ccc(F)cc2)c1)c1ccccn1 | 78.8 | 740 | –
30 | O=C(Nc1cnn(S(=O)(=O)c2ccc(C(F)(F)F)cc2)c1)c1ccccn1 | 35.3 | 242 | –
31 | Cc1nc(NC(=O)c2ccccn2)sc1S(=O)(=O)Cc1c(F)cccc1F | 99.3 | 295 | –
